≈ marks a conversion by molar mass, not a printed value.
Tests used:
Assay type in all cases: functional
Nakaseomyces glabratus [1] = assay: Antifungal activity against fluconazole-resistant Candida glabrata DSY2254 increase expressing of CgCDR1 and CgCDR2 genes after 24 hrs by visually and spectrophotometric analysis; conditions: DSY2254, 24 h
Method in brief: (§1)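 Endpoint is MIC90, in μg/mL, read at 24 h by both visual inspection and spectrophotometry.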

Candida albicans [2] = assay: Antifungal activity against fluconazole-resistant Candida albicans DSY296 harboring ERG11 gene mutant and increase expressing of CDR1 and CDR2 genes after 24 hrs by visually and spectrophotometric analysis; conditions: DSY296, 24 h; method in brief: as §1
Candida albicans [3] = assay: Antifungal activity against wild type Candida albicans ATCC 60193 after 24 hrs by visually and spectrophotometric analysis; conditions: ATCC 60193, 24 h
Clavispora lusitaniae [4] = assay: Antifungal activity against Candida lusitaniae ATCC 200950 after 24 hrs by visually and spectrophotometric analysis; conditions: ATCC 200950, 24 h
Method in brief: (§2)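 Read-out is MIC90 in μg/mL, scored at 24 h both by eye and spectrophotometrically. The panel is Candida isolates that earlier reports describe as amphotericin B-resistant, with amphotericin B run alongside as the reference drug.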

Candida albicans [5] = assay: Antifungal activity against fluconazole-resistant Candida albicans DSY284 harboring ERG11 gene mutant and increase expressing of CDR1 and CDR2 genes after 24 hrs by visually and spectrophotometric analysis; conditions: DSY284, 24 h; method in brief: as §1
Candida albicans [6] = assay: Antifungal activity against Candida albicans ATCC 200955 after 24 hrs by visually and spectrophotometric analysis; conditions: ATCC 200955, 24 h; method in brief: as §1
Clavispora lusitaniae [7] = assay: Antifungal activity against Candida lusitaniae ATCC 24348 after 24 hrs by visually and spectrophotometric analysis; conditions: ATCC 24348, 24 h; method in brief: as §2
Candida albicans [8] = assay: Antifungal activity against fluconazole-resistant Candida albicans DSY348 harboring ERG11 gene mutant and increase expressing of CDR1 and CDR2 genes after 24 hrs by visually and spectrophotometric analysis; conditions: DSY348, 24 h; method in brief: as §1
Candida albicans [9] = assay: Antifungal activity against fluconazole-resistant Candida albicans DSY292 harboring ERG11 gene mutant and increase expressing of MDR1 gene after 24 hrs by visually and spectrophotometric analysis; conditions: DSY292, 24 h; method in brief: as §1
[10] = tested on: Meyerozyma guilliermondii; assay: Antifungal activity against wild type Candida guilliermondii after 24 hrs by visually and spectrophotometric analysis
Nakaseomyces glabratus [11] = assay: Antifungal activity against fluconazole-resistant Candida glabrata DSY754 increase expressing of CgCDR1 gene after 24 hrs by visually and spectrophotometric analysis; conditions: DSY754, 24 h; method in brief: as §1
Kluyveromyces marxianus = assay: Antifungal activity against wild type Candida kefyr after 24 hrs by visually and spectrophotometric analysis
Candida albicans [12] = assay: Antifungal activity against fluconazole-resistant Candida albicans DSY289 harboring ERG11 gene mutant and increase expressing of CDR1 and CDR2 genes after 24 hrs by visually and spectrophotometric analysis; conditions: DSY289, 24 h; method in brief: as §1
Candida albicans [13] = assay: Antifungal activity against fluconazole-resistant Candida albicans DSY775 harboring ERG11 gene mutant and increase expressing of CDR1 and CDR2 genes after 24 hrs by visually and spectrophotometric analysis; conditions: DSY775, 24 h; method in brief: as §1
Clavispora lusitaniae [14] = assay: Antifungal activity against Candida lusitaniae ATCC 60247 after 24 hrs by visually and spectrophotometric analysis; conditions: ATCC 60247, 24 h; method in brief: as §2
Clavispora lusitaniae [15] = assay: Antifungal activity against Candida lusitaniae ATCC 200953 after 24 hrs by visually and spectrophotometric analysis; method in brief: as §2
Candida parapsilosis = assay: Antifungal activity against wild type Candida parapsilosis ATCC 34136 after 24 hrs by visually and spectrophotometric analysis; conditions: Lodderomyces parapsilosis, ATCC 34136, 24 h
Clavispora lusitaniae [16] = assay: Antifungal activity against Candida lusitaniae ATCC 200952 after 24 hrs by visually and spectrophotometric analysis; method in brief: as §2
Nakaseomyces glabratus [17] = assay: Antifungal activity against fluconazole-resistant Candida glabrata DSY2271 increase expressing of CgCDR2 genes after 24 hrs by visually and spectrophotometric analysis; conditions: DSY2271, 24 h; method in brief: as §1
Clavispora lusitaniae [18] = assay: Antifungal activity against Candida lusitaniae ATCC 200951 after 24 hrs by visually and spectrophotometric analysis; method in brief: as §2
Nakaseomyces glabratus [19] = assay: Antifungal activity against wild type Candida glabrata after 24 hrs by visually and spectrophotometric analysis
Candida tropicalis [20] = assay: Antifungal activity against Candida tropicalis ATCC 200956 after 24 hrs by visually and spectrophotometric analysis; conditions: ATCC 200956, 24 h; method in brief: as §2
Nakaseomyces glabratus [21] = assay: Antifungal activity against fluconazole-resistant Candida glabrata DSY530 increase expressing of CgCDR1 gene after 24 hrs by visually and spectrophotometric analysis; conditions: DSY530, 24 h; method in brief: as §1
Pichia kudriavzevii = assay: Antifungal activity against wild type Candida krusei ATCC 14243 after 24 hrs by visually and spectrophotometric analysis; conditions: ATCC 14243, 24 h
Candida albicans [22] = assay: Antifungal activity against fluconazole-resistant Candida albicans DSY751 harboring ERG11 gene mutant and increase expressing of MDR1 gene after 24 hrs by visually and spectrophotometric analysis; conditions: DSY751, 24 h; method in brief: as §1
Candida albicans [23] = assay: Antifungal activity against fluconazole-resistant Candida albicans DSY735 expressing high level of CDR1 and CDR2 genes after 24 hrs by visually and spectrophotometric analysis; conditions: DSY735, 24 h; method in brief: as §1
Nakaseomyces glabratus [24] = assay: Antifungal activity against fluconazole-resistant Candida glabrata DSY756 increase expressing of CgCDR1, CgCDR2, and CgSNQ2 genes after 24 hrs by visually and spectrophotometric analysis; conditions: DSY756, 24 h; method in brief: as §1
Candida tropicalis [25] = assay: Antifungal activity against wild type Candida tropicalis after 24 hrs by visually and spectrophotometric analysis

Compound | MIC90 (Nakaseomyces glabratus [1]) [µg/mL] | MIC90 (Candida albicans [2]) [µg/mL] | MIC90 (Candida albicans [3]) [µg/mL] | MIC90 (Clavispora lusitaniae [4]) [µg/mL] | MIC90 (Candida albicans [5]) [µg/mL] | MIC90 (Candida albicans [6]) [µg/mL] | MIC90 (Clavispora lusitaniae [7]) [µg/mL] | MIC90 (Candida albicans [8]) [µg/mL] | MIC90 (Candida albicans [9]) [µg/mL] | MIC90 [10] [µg/mL] | MIC90 (Nakaseomyces glabratus [11]) [µg/mL] | MIC90 (Kluyveromyces marxianus) [µg/mL] | MIC90 (Candida albicans [12]) [µg/mL] | MIC90 (Candida albicans [13]) [µg/mL] | MIC90 (Clavispora lusitaniae [14]) [µg/mL] | MIC90 (Nakaseomyces glabratus [17]) [µg/mL] | MIC90 (Nakaseomyces glabratus [21]) [µg/mL] | MIC90 (Candida albicans [22]) [µg/mL] | MIC90 (Candida albicans [23]) [µg/mL] | MIC90 (Nakaseomyces glabratus [24]) [µg/mL] | further results
C/C=C/CNC(=N)NCCCCCCCCN1CCCCCCOc2ccccc2CNC(=N)NC1=O.O=C(O)C(F)(F)F | 40 | 10 | 4 | 5 | 9 | 5 | 5 | 5 | 10 | 2 | 40 | 2 | 5 | 10 | 5 | 36 | 36 | 10 | 5 | 36 | MIC90 (Clavispora lusitaniae [15]): 5 µg/mL; MIC90 (Candida parapsilosis): 2 µg/mL; MIC90 (Clavispora lusitaniae [16]): 5 µg/mL; MIC90 (Clavispora lusitaniae [18]): 5 µg/mL; MIC90 (Nakaseomyces glabratus [19]): 16 µg/mL; MIC90 (Candida tropicalis [20]): 10 µg/mL; MIC90 (Pichia kudriavzevii): 4 µg/mL; MIC90 (Candida tropicalis [25]): 1 µg/mL
C/C=C/CNC(=N)NCCCCCCCCN1CCCCOC(=O)CCNC(=N)NC1=O.O=C(O)C(F)(F)F | 128 | 16 | 32 | 8 | 16 | 8 | 4 | 8 | 16 | 32 | 64 | 32 | 8 | 16 | 4 | 64 | 64 | 16 | 8 | 128 | MIC90 (Clavispora lusitaniae [15]): 8 µg/mL; MIC90 (Candida parapsilosis): 32 µg/mL; MIC90 (Clavispora lusitaniae [16]): 4 µg/mL; MIC90 (Clavispora lusitaniae [18]): 4 µg/mL; MIC90 (Nakaseomyces glabratus [19]): 64 µg/mL; MIC90 (Candida tropicalis [20]): 16 µg/mL; MIC90 (Pichia kudriavzevii): 64 µg/mL; MIC90 (Candida tropicalis [25]): 32 µg/mL
C/C=C/CNC(=N)NCCCCCCCCN1CCCCCCCCNC(=N)NC1=O |  |  |  |  |  |  |  |  |  |  |  |  |  |  |  |  |  |  |  |  | MIC50 (Candida albicans [3]): 2.5 µg/mL (≈ 5.74 µM); MIC50 (Candida parapsilosis): 5 µg/mL (≈ 11.5 µM); MIC50 (Nakaseomyces glabratus [19]): 20 µg/mL (≈ 45.9 µM); MIC50 (Pichia kudriavzevii): 5 µg/mL (≈ 11.5 µM); MIC50 (Candida tropicalis [25]): 1.25 µg/mL (≈ 2.87 µM)
C[C@@H]1[C@H](O)[C@@H](C)/C=C/C=C/C=C/C=C/C=C/C=C/C=C/[C@H](O[C@@H]2O[C@H](C)[C@@H](O)[C@H](N)[C@@H]2O)C[C@@H]2O[C@](O)(C[C@@H](O)C[C@@H](O)[C@H](O)CC[C@@H](O)C[C@@H](O)CC(=O)O[C@H]1C)C[C@H](O)[C@H]2C(=O)O [AMPHOTERICIN B] |  |  |  | 1 (≈ 1.08 µM) |  | 2 (≈ 2.16 µM) | 0.125 (≈ 0.135 µM) |  |  |  |  |  |  |  | 0.125 (≈ 0.135 µM) |  |  |  |  |  | MIC90 (Clavispora lusitaniae [15]): 1 µg/mL (≈ 1.08 µM); MIC90 (Clavispora lusitaniae [16]): 2 µg/mL (≈ 2.16 µM); MIC90 (Clavispora lusitaniae [18]): 1 µg/mL (≈ 1.08 µM); MIC90 (Candida tropicalis [20]): 8 µg/mL (≈ 8.66 µM)
OC(Cn1cncn1)(Cn1cncn1)c1ccc(F)cc1F [FLUCONAZOLE] | 128 (≈ 418 µM) | 128 (≈ 418 µM) | 2 (≈ 6.53 µM) |  | 256 (≈ 836 µM) |  |  | 32 (≈ 104 µM) | 64 (≈ 209 µM) | 4 (≈ 13.1 µM) | 64 (≈ 209 µM) | 1 (≈ 3.27 µM) | 256 (≈ 836 µM) | 128 (≈ 418 µM) |  | 64 (≈ 209 µM) | 64 (≈ 209 µM) | 256 (≈ 836 µM) | 64 (≈ 209 µM) | 128 (≈ 418 µM) | MIC90 (Candida parapsilosis): 0.5 µg/mL (≈ 1.63 µM); MIC90 (Nakaseomyces glabratus [19]): 16 µg/mL (≈ 52.2 µM); MIC90 (Pichia kudriavzevii): 256 µg/mL (≈ 836 µM); MIC90 (Candida tropicalis [25]): 2 µg/mL (≈ 6.53 µM)
C[C@@H](c1ncncc1F)[C@](O)(Cn1cncn1)c1ccc(F)cc1F [VORICONAZOLE] | 2 (≈ 5.73 µM) | 8 (≈ 22.9 µM) |  |  | 4 (≈ 11.5 µM) |  |  | 0.25 (≈ 0.716 µM) | 2 (≈ 5.73 µM) |  | 2 (≈ 5.73 µM) |  | 8 (≈ 22.9 µM) | 8 (≈ 22.9 µM) |  | 0.125 (≈ 0.358 µM) | 0.5 (≈ 1.43 µM) | 0.25 (≈ 0.716 µM) | 2 (≈ 5.73 µM) | 4 (≈ 11.5 µM) | 

Reference: ChEMBL document CHEMBL2429728, “Novel Macrocyclic Amidinoureas: Potent Non-Azole Antifungals Active against Wild-Type and Resistant Candida Species” (2013)
